According to ChEMBL document CHEMBL4371057, “Hydroxamic Acid Inhibitors Provide Cross-Species Inhibition of Plasmodium M1 and M17 Aminopeptidases” (J Med Chem, 2019):
Active and inactive are the calls of the source. No cut-off for these calls is given here.

What was measured:
[1] = Inhibition of Plasmodium vivax C-terminal His6-tagged M1 aminopeptidase (195 to 1097 residues) expressed in Escherichia coli BL21(DE3) preincubated for 20 mins followed by L-leucine-7-amido-4-methylcoumarin addition by Morrison equation analysis
Procedure, shortened: (§1)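 Recombinant enzymes (Ni-NTA then size exclusion) were preincubated 20 min with inhibitor in 100 mM Tris-HCl pH 8.0, with 2 mM CoCl2 for Pf-M17 and 1 mM for Pv-M17. Leu-AMC substrate: 20 μM (Pf-M1), 40 μM (Pv-M1), 10 μM (both M17). Read at 37 °C, 355/460 nm, to steady-state velocity. Ki from a Morrison tight-binding fit; biological triplicate from three protein preparations.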

[2] = Inhibition of Plasmodium falciparum C-terminal His6-tagged M17 aminopeptidase (85 to 605 residues) expressed in Escherichia coli BL21(DE3) preincubated for 20 mins followed by L-leucine-7-amido-4-methylcoumarin addition by Morrison equation analysis; procedure, shortened: as §1
[3] = Inhibition of Plasmodium vivax C-terminal His6-tagged M17 aminopeptidase (203 to 621 residues) expressed in Escherichia coli BL21(DE3) preincubated for 20 mins followed by L-leucine-7-amido-4-methylcoumarin addition by Morrison equation analysis; procedure, shortened: as §1
[4] = Selectivity ratio of Ki for Plasmodium falciparum C-terminal His6-tagged M1 aminopeptidase (195 to 1085 residues) expressed in Escherichia coli BL21(DE3) to Ki for Plasmodium vivax C-terminal His6-tagged M1 aminopeptidase (195 to 1097 residues) expressed in Escherichia coli BL21(DE3)
[5] = Inhibition of Plasmodium falciparum C-terminal His6-tagged M1 aminopeptidase (195 to 1085 residues) expressed in Escherichia coli BL21(DE3) preincubated for 20 mins followed by L-leucine-7-amido-4-methylcoumarin addition by Morrison equation analysis; procedure, shortened: as §1
[6] = Growth inhibition of HEK293 cells at 10 uM after 72 hrs by resazurin dye based assay relative to control; assay type: cell-based; details: human, read-out: GI
Procedure, shortened: (§2)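 HEK293 cells kept in DMEM with 10% FBS. Exposed to compounds for 72 h at 37 °C, 5% CO2, using the same dilution scheme as the parasite assay (top 40 μM). Medium then replaced with 44 μM resazurin, and fluorescence (530/595 nm) read after 5–6 h.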

Plasmodium falciparum [7] = assay: Antimalarial activity against Plasmodium falciparum Dd2 after 72 hrs by DAPI staining-based confocal imaging analysis; assay type: functional, organism-based
Procedure, shortened: (§3)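 Exposed to a 16-point dose series (40 μM to 0.4 nM final, 0.4% DMSO) for 72 h at 37 °C in 90% N2/5% CO2/5% O2. DAPI-stained and imaged confocally. Two biological replicates, each with two technical repeats.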

Plasmodium falciparum [8] = assay: Antimalarial activity against Plasmodium falciparum 3D7 after 72 hrs by DAPI staining-based confocal imaging analysis; assay type: functional, organism-based; details: 3D7, 72 h; procedure, shortened: as §3
[9] = Cytotoxicity against HEK293 cells after 72 hrs by resazurin dye based assay; assay type: cell-based; details: human; procedure, shortened: as §2
[10] = Growth inhibition of HEK293 cells at 40 uM after 72 hrs by resazurin dye based assay relative to control; assay type: cell-based; details: human, read-out: GI; procedure, shortened: as §2
[11] = Selectivity index, ratio of CC50 for HEK293 cells to IC50 for Plasmodium falciparum 3D7; assay type: toxicity; details: human, read-out: Ratio CC50/IC50
[12] = biological target: T1, Matrilysin (Homo sapiens) (UniProt P09237); assay: Inhibition of MMP7 (unknown origin) preincubated for 1 hr followed by (QF)-24 substrate addition measured at 1 min time interval for 1 hr by fluorescence assay
T1 sequence (whole entry): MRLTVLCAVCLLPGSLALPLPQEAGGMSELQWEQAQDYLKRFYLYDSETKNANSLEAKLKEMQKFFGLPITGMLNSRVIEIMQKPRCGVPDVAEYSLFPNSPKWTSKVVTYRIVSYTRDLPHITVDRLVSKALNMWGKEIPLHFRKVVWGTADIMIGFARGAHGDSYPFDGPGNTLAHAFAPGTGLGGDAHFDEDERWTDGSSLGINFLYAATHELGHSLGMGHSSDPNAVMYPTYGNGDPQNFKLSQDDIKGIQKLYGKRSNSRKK
Procedure, shortened: (§4)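 MMPs were activated with 1 mM 4-aminophenylmercuric acetate (50 mM HEPES, 150 mM NaCl, 5 mM CaCl2, pH 7.0, 1 h, rt). 1 μM QF24 was added at 37 °C and read at 320/405 nm every minute for 1 h. IC50 from a four-parameter Hill fit; three independent experiments.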

[13] = biological target: Neutrophil collagenase (Homo sapiens) (UniProt P22894); assay: Inhibition of MMP8 (unknown origin) preincubated for 1 hr followed by (QF)-24 substrate addition measured at 1 min time interval for 1 hr by fluorescence assay; procedure, shortened: as §4
[14] = biological target: 72 kDa type IV collagenase (Homo sapiens, UniProt P08253); assay: Inhibition of MMP2 (unknown origin) preincubated for 1 hr followed by (QF)-24 substrate addition measured at 1 min time interval for 1 hr by fluorescence assay
[15] = biological target: Matrix metalloproteinase-9 (Homo sapiens, UniProt P14780); assay: Inhibition of MMP9 (unknown origin) preincubated for 1 hr followed by (QF)-24 substrate addition measured at 1 min time interval for 1 hr by fluorescence assay
[16] = Plasmodium falciparum, Dd2, 72 h, read-out: IC50

Neutrophil collagenase (Homo sapiens), sequence (P22894 101-467 limits assumed): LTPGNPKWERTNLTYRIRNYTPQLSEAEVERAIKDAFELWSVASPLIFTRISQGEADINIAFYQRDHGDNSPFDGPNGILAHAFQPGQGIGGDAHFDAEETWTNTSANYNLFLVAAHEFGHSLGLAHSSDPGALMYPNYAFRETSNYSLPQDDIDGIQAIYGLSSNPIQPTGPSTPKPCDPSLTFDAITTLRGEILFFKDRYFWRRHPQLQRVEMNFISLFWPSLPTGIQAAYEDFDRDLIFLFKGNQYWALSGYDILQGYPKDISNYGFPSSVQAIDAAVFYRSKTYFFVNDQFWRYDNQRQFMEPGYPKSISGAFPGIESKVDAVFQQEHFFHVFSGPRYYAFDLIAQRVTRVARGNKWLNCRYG
72 kDa type IV collagenase, sequence (P08253 whole entry): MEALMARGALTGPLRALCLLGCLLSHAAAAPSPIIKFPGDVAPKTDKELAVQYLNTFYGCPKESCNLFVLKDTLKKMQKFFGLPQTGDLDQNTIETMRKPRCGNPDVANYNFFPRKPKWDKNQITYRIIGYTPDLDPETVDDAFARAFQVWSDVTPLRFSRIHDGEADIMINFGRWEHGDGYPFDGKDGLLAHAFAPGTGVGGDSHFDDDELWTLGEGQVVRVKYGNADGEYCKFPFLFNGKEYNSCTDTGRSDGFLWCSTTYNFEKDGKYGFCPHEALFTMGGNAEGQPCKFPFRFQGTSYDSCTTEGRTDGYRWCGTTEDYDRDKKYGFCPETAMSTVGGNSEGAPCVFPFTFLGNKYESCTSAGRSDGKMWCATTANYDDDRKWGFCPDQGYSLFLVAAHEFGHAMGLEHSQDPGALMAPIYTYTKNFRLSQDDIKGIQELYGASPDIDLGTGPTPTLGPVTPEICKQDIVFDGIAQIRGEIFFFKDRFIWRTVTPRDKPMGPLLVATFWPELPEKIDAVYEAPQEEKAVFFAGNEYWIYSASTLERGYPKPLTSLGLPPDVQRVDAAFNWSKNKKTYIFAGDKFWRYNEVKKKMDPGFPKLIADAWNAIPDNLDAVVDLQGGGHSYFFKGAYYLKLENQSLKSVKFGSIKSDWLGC
Matrix metalloproteinase-9, sequence (P14780 whole entry): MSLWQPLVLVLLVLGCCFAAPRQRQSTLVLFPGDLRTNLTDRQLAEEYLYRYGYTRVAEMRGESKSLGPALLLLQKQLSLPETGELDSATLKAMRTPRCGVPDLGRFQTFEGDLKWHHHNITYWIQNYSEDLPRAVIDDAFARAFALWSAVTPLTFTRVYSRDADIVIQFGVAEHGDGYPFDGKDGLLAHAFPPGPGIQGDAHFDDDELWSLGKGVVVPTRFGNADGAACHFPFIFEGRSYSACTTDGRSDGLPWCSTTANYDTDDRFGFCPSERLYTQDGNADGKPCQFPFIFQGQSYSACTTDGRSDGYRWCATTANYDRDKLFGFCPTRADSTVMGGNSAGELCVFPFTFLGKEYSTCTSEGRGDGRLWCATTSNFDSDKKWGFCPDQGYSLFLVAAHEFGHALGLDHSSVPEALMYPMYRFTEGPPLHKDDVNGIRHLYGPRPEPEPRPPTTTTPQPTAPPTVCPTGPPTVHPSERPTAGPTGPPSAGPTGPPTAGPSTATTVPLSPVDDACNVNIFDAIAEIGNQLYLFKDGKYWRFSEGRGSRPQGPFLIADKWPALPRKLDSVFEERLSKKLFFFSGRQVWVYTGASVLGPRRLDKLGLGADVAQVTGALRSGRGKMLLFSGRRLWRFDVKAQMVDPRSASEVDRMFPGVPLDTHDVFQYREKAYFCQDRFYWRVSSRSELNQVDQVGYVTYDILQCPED

Row | Compound | Ki [1] [nM] | Ki [2] [nM] | Ki [3] [nM] | Ratio Ki [4] | Ki [5] [nM] | inhibition at 72 h, 10 µM [6] [%] | IC50 (Plasmodium falciparum [7]; [16]) [nM] | IC50 (Plasmodium falciparum [8]) [nM] | CC50 at 72 h [9] [nM] | inhibition at 72 h, 40 µM [10] [%] | selectivity ratio [11] | IC50 (Plasmodium falciparum [7]) | inhibition [12] | inhibition [13] | IC50 [14] [nM] | IC50 [15] [nM]
1 | O=C(CC1CCCCC1)NC(C(=O)NO)c1ccc(-c2cc(F)c(F)c(F)c2)cc1 (configuration not stated) | 13.2 | 288 | 148 | 10 | 812 | – | – | – | – | – | – | – | – | – | – | –
2 | C[C@H]1[C@H](OC(=O)CCC(=O)O)O[C@@H]2O[C@@]3(C)CC[C@H]4[C@H](C)CC[C@@H]1[C@@]24OO3 [ARTESUNATE] | – | – | – | – | – | 42.3 | 1 | 1.6 | – | – | – | – | – | – | – | –
3 | O=C(N[C@@H](C(=O)NO)c1ccc(-c2cc(F)c(F)c(F)c2)cc1)[C@@H](F)C(F)(F)F (racemic) | 11.2 | 814 | 382 | 10 | 257 | – | – | – | – | – | – | – | – | – | – | –
4 | CCc1nc(N)nc(N)c1-c1ccc(Cl)cc1 [PYRIMETHAMINE] | – | – | – | – | – | 34.4 | – | 5.1 | ≥ 20000 | 53.7 | ≥ 1960 | Not Active | – | – | – | –
5 | O=C(NO)C(NC(=O)C(F)(F)C(F)(F)F)c1ccc(-c2cc(F)c(F)c(F)c2)cc1 (configuration not stated) | 90 | 200 | 97.5 | 10 | 815 | – | – | – | – | – | – | – | – | – | – | –
6 | CNC(=O)[C@@H](NC(=O)[C@H](CC(C)C)[C@H](O)C(=O)NO)C(C)(C)C | – | – | – | – | – | – | – | – | – | – | – | – | Active | Active | – | –
7 | COc1ccc2nc3cc(Cl)ccc3c(Nc3cc(CN4CCCC4)c(O)c(CN4CCCC4)c3)c2n1 [PYRONARIDINE] | – | – | – | – | – | 102 | 7.9 | 7 | 3550 | 95.6 | 507 | – | – | – | – | –
8 | CC(C)C[C@@H](C(=O)N[C@H](C(=O)OC1CCCC1)c1ccccc1)C(O)C(=O)NO (some centres not stated) | – | – | – | – | – | – | – | – | – | – | – | – | Active | Active | 190 | 1500
9 | O=C(CC1CC1)NC(C(=O)NO)c1ccc(-c2cc(F)c(F)c(F)c2)cc1 (configuration not stated) | 17.9 | 270 | 303 | 10 | 202 | 6.4 | 109 | 136 | – | 37.6 | – | – | – | – | – | –
10 | O=C(CC(F)(F)F)NC(C(=O)NO)c1ccc(-c2cc(F)c(F)c(F)c2)cc1 (configuration not stated) | 149 | 999 | 1050 | 10 | 537 | – | – | – | – | – | – | – | – | – | – | –
11 | O=C(CC1CCC1)NC(C(=O)NO)c1ccc(-c2cc(F)c(F)c(F)c2)cc1 (configuration not stated) | 2.85 | 306 | 75.6 | 62.1 | 177 | 6.3 | 29.2 | 55.4 | – | 5.6 | – | – | – | – | – | –
12 | CC(C)(C)C(=O)NC(C(=O)NO)c1ccc(-c2cc(F)c(F)c(F)c2)cc1 (configuration not stated) | 14.1 | 147 | 74.8 | 10 | 331 | 1.1 | 81.7 | 83.1 | ≥ 20000 | 80.7 | ≥ 241 | – | – | – | – | –
13 | CCN(CC)CCCC(C)Nc1ccnc2cc(Cl)ccc12 (configuration not stated) [CHLOROQUINE] | – | – | – | – | – | 17.3 | – | – | ≥ 20000 | 57 | – | – | – | – | – | –
14 | O=C(CC1CC2CCC1C2)NC(C(=O)NO)c1ccc(-c2cc(F)c(F)c(F)c2)cc1 (configuration not stated) | 12.7 | 127 | 93.1 | 10 | 136 | 0.6 | 120 | 220 | – | 19.7 | – | – | – | – | – | –
